ChEMBL document CHEMBL4689842, “EUbOPEN Chemogenomics Library wave 1” (2021)

Test system: Fibroblast
Test: Multiplex assay against human fibroblast
Assay type: toxicity, cell-based
In short: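 Tubulin, mitochondrial-mass and membrane-permeability phenotypes are per cents of healthy-nucleus cells. Cells were gated by CellPathfinder machine learning into Hoechst high-intensity objects or normal cells, normal cells into healthy, pyknosed or fragmented nuclei, and pyknosed cells into mitotic or apoptotic. Before that, live cells stained at seeding with Hoechst33342, BioTracker Green Microtubule Cytoskeleton Dye, MitoTracker Red and Annexin V Alexa Fluor 680 were imaged on a CQ1 microscope at 37°C and 5% CO2 after compound addition.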

[1] = 12 h, 1 µM, compound concentration 1 uM, replicate 1
[2] = 12 h, 1 µM, compound concentration 1 uM, replicate 2
[3] = 12 h, 10 µM, compound concentration 10 uM, replicate 1
[4] = 12 h, 10 µM, compound concentration 10 uM, replicate 2
[5] = 24 h, 1 µM, compound concentration 1 uM, replicate 1
[6] = 24 h, 1 µM, compound concentration 1 uM, replicate 2
[7] = 24 h, 10 µM, compound concentration 10 uM, replicate 1
[8] = 24 h, 10 µM, compound concentration 10 uM, replicate 2
[9] = 48 h, 1 µM, compound concentration 1 uM, replicate 1
[10] = 48 h, 1 µM, compound concentration 1 uM, replicate 2
[11] = 48 h, 10 µM, compound concentration 10 uM, replicate 1
[12] = 48 h, 10 µM, compound concentration 10 uM, replicate 2

For `CC(C)NCC(O)COc1ccc(CCOCC2CC2)cc1.Cl` (stereo not drawn) [BETAXOLOL HYDROCHLORIDE], the “Population Apoptotic (%)” value [1] was 41%, the “Population Fragmented Nuclei (%)” value [1] was 22% and the “Population Healthy Nuclei (%)” value [1] was 47%. For the same compound, the “Population Hoechst High Intensity Objects (%)” value [1] was 4%, the “Population Membrane Permeable-Phenotype (%)” value [1] was 23% and the “Population Mitochondria Different-Phenotype (%)” value [1] was 2%. For the same compound, the “Population Mitotic Cells (%)” value [1] was 58%, the “Population Normal (%)” value [1] was 95% and the “Population Pyknosed Nuclei (%)” value [1] was 30%. The “Population Tubulin-Different-Phenotype (%)” value [1] was 39%, the “Total Cell Count” value [1] was 84 and the “Population Apoptotic (%)” value [2] was 100%. The “Population Fragmented Nuclei (%)” value [2] was 2%, the “Population Healthy Nuclei (%)” value [2] was 95% and the “Population Hoechst High Intensity Objects (%)” value [2] was 16%. The “Population Membrane Permeable-Phenotype (%)” value [2] was 6%, the “Population Mitotic Cells (%)” value [2] was 0% and the “Population Normal (%)” value [2] was 83%. The “Population Pyknosed Nuclei (%)” value [2] was 2%, the “Population Tubulin-Different-Phenotype (%)” value [2] was 9% and the “Total Cell Count” value [2] was 55. For the same compound, the “Population Apoptotic (%)” value [3] was 67%, the “Population Fragmented Nuclei (%)” value [3] was 17% and the “Population Healthy Nuclei (%)” value [3] was 55%. The “Population Hoechst High Intensity Objects (%)” value [3] was 16%, the “Population Membrane Permeable-Phenotype (%)” value [3] was 10% and the “Population Mitochondria Different-Phenotype (%)” value [3] was 17%. For the same compound, the “Population Mitotic Cells (%)” value [3] was 32%, the “Population Normal (%)” value [3] was 83% and the “Population Pyknosed Nuclei (%)” value [3] was 26%. The “Population Tubulin-Different-Phenotype (%)” value [3] was 58%, the “Total Cell Count” value [3] was 125 and the “Population Apoptotic (%)” value [4] was 23%. For the same compound, the “Population Fragmented Nuclei (%)” value [4] was 9%, the “Population Healthy Nuclei (%)” value [4] was 77% and the “Population Hoechst High Intensity Objects (%)” value [4] was 7%. The “Population Membrane Permeable-Phenotype (%)” value [4] was 5%, the “Population Mitochondria Different-Phenotype (%)” value [4] was 72% and the “Population Mitotic Cells (%)” value [4] was 76%. The “Population Normal (%)” value [4] was 92%, the “Population Pyknosed Nuclei (%)” value [4] was 13% and the “Population Tubulin-Different-Phenotype (%)” value [4] was 49%. The “Total Cell Count” value [4] was 107, the “Population Apoptotic (%)” value [5] was 30% and the “Population Fragmented Nuclei (%)” value [5] was 20%. The “Population Healthy Nuclei (%)” value [5] was 55%, the “Population Hoechst High Intensity Objects (%)” value [5] was 9% and the “Population Membrane Permeable-Phenotype (%)” value [5] was 30%. The “Population Mitochondria Different-Phenotype (%)” value [5] was 4%, the “Population Mitotic Cells (%)” value [5] was 70% and the “Population Normal (%)” value [5] was 90%. For the same compound, the “Population Pyknosed Nuclei (%)” value [5] was 24%, the “Population Tubulin-Different-Phenotype (%)” value [5] was 34% and the “Total Cell Count” value [5] was 92. For the same compound, the “Population Apoptotic (%)” value [6] was 33%, the “Population Fragmented Nuclei (%)” value [6] was 3% and the “Population Healthy Nuclei (%)” value [6] was 85%. For the same compound, the “Population Hoechst High Intensity Objects (%)” value [6] was 5%, the “Population Membrane Permeable-Phenotype (%)” value [6] was 4% and the “Population Mitochondria Different-Phenotype (%)” value [6] was 6%. The “Population Mitotic Cells (%)” value [6] was 66%, the “Population Normal (%)” value [6] was 94% and the “Population Pyknosed Nuclei (%)” value [6] was 10%. For the same compound, the “Population Tubulin-Different-Phenotype (%)” value [6] was 2%, the “Total Cell Count” value [6] was 59 and the “Population Apoptotic (%)” value [7] was 74%. The “Population Fragmented Nuclei (%)” value [7] was 25%, the “Population Healthy Nuclei (%)” value [7] was 50% and the “Population Hoechst High Intensity Objects (%)” value [7] was 15%. For the same compound, the “Population Membrane Permeable-Phenotype (%)” value [7] was 19%, the “Population Mitochondria Different-Phenotype (%)” value [7] was 21% and the “Population Mitotic Cells (%)” value [7] was 25%. The “Population Normal (%)” value [7] was 84%, the “Population Pyknosed Nuclei (%)” value [7] was 23% and the “Population Tubulin-Different-Phenotype (%)” value [7] was 64%. The “Total Cell Count” value [7] was 133, the “Population Apoptotic (%)” value [8] was 40% and the “Population Fragmented Nuclei (%)” value [8] was 7%. The “Population Healthy Nuclei (%)” value [8] was 78%, the “Population Hoechst High Intensity Objects (%)” value [8] was 5% and the “Population Membrane Permeable-Phenotype (%)” value [8] was 5%. For the same compound, the “Population Mitochondria Different-Phenotype (%)” value [8] was 78%, the “Population Mitotic Cells (%)” value [8] was 60% and the “Population Normal (%)” value [8] was 94%. For the same compound, the “Population Pyknosed Nuclei (%)” value [8] was 15%, the “Population Tubulin-Different-Phenotype (%)” value [8] was 46% and the “Total Cell Count” value [8] was 106. For the same compound, the “Population Apoptotic (%)” value [9] was 76%, the “Population Fragmented Nuclei (%)” value [9] was 33% and the “Population Healthy Nuclei (%)” value [9] was 50%. The “Population Hoechst High Intensity Objects (%)” value [9] was 12%, the “Population Membrane Permeable-Phenotype (%)” value [9] was 30% and the “Population Mitochondria Different-Phenotype (%)” value [9] was 4%. The “Population Mitotic Cells (%)” value [9] was 23%, the “Population Normal (%)” value [9] was 87% and the “Population Pyknosed Nuclei (%)” value [9] was 15%. For the same compound, the “Population Tubulin-Different-Phenotype (%)” value [9] was 45%, the “Total Cell Count” value [9] was 95 and the “Population Apoptotic (%)” value [10] was 83%. The “Population Fragmented Nuclei (%)” value [10] was 27%, the “Population Healthy Nuclei (%)” value [10] was 67% and the “Population Membrane Permeable-Phenotype (%)” value [10] was 13%. The “Population Mitochondria Different-Phenotype (%)” value [10] was 1%, the “Population Mitotic Cells (%)” value [10] was 16% and the “Population Pyknosed Nuclei (%)” value [10] was 4%. For the same compound, the “Population Tubulin-Different-Phenotype (%)” value [10] was 35%, the “Total Cell Count” value [10] was 157 and the “Population Apoptotic (%)” value [11] was 76%. For the same compound, the “Population Fragmented Nuclei (%)” value [11] was 41%, the “Population Healthy Nuclei (%)” value [11] was 50% and the “Population Hoechst High Intensity Objects (%)” value [11] was 24%. For the same compound, the “Population Membrane Permeable-Phenotype (%)” value [11] was 22%, the “Population Mitochondria Different-Phenotype (%)” value [11] was 4% and the “Population Mitotic Cells (%)” value [11] was 23%. For the same compound, the “Population Normal (%)” value [11] was 75%, the “Population Pyknosed Nuclei (%)” value [11] was 8% and the “Population Tubulin-Different-Phenotype (%)” value [11] was 55%. The “Total Cell Count” value [11] was 196, the “Population Apoptotic (%)” value [12] was 100% and the “Population Fragmented Nuclei (%)” value [12] was 48%. For the same compound, the “Population Hoechst High Intensity Objects (%)” value [12] was 20%, the “Population Membrane Permeable-Phenotype (%)” value [12] was 15% and the “Population Mitochondria Different-Phenotype (%)” value [12] was 2%. For the same compound, the “Population Mitotic Cells (%)” value [12] was 0%, the “Population Normal (%)” value [12] was 79% and the “Population Pyknosed Nuclei (%)” value [12] was 0%. For the same compound, the “Population Tubulin-Different-Phenotype (%)” value [12] was 66% and the “Total Cell Count” value [12] was 278.
